# Reference: ChEMBL document CHEMBL1641490, “Dicationic phenyl-2,2'-bichalcophenes and analogues as antiprotozoal agents” (Bioorg Med Chem, 2011)
# Calls of active or inactive are those of the source. The calls are words filed in the database; no cut-off is given here.
# Assays:
# [1] = test system: Trypanosoma brucei rhodesiense; experiment: Antitrypanosomal activity against Trypanosoma brucei rhodesiense STIB900 infected in NMRI mouse assessed as effect on survival days at 5 mg/kg, ip […] measured up to 60 days; format: functional; conditions: route intraperitoneal
# L6 = experiment: Cytotoxicity against rat L6 cells by alamar blue assay; format: cell-based
# [2] = Selectivity index, ratio of IC50 for rat L6 cells to IC50 for Trypanosoma brucei rhodesiense STIB900; format: toxicity, cell-based; conditions: L6 cells versus Trypanosoma brucei rhodesiense STIB900, read-out: Ratio IC50
# Procedure, shortened: (§1)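 Ratio of IC50 in cultured L6 rat myoblasts (Alamar Blue read-out) to IC50 against P. falciparum K1 or T. b. rhodesiense STIB900. Parasite values are the average of duplicate determinations.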
# Plasmodium falciparum = experiment: Antiplasmodial activity against Plasmodium falciparum K1 infected in human RBC after 48 hrs by [3H]-hypoxanthine incorporation assay; format: functional, organism-based
# Procedure, shortened: (§2)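 Parasites were Trypanosoma brucei rhodesiense STIB900 and Plasmodium falciparum K1. Values are averages of duplicate determinations.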
# [3] = test system: Trypanosoma brucei rhodesiense; experiment: Antitrypanosomal activity against Trypanosoma brucei rhodesiense STIB900 after 70 hrs by alamar blue assay; format: functional, organism-based; conditions: STIB900, 70 h; procedure, shortened: as §2
# [4] = Selectivity index, ratio of IC50 for rat L6 cells to IC50 for Plasmodium falciparum K1; format: toxicity, cell-based; conditions: L6 cells versus Plasmodium falciparum K1, read-out: Ratio IC50; procedure, shortened: as §1
# [5] = test system: Trypanosoma brucei rhodesiense; experiment: Antitrypanosomal activity against Trypanosoma brucei rhodesiense STIB900 infected in NMRI mouse assessed as parasitemia free host at 5 mg/kg, ip administered 2 days after post infection for 4 consecutive days measured up to 60 days; format: functional, organism-based; design: dose 5 mg/kg
# [6] = test system: Trypanosoma brucei rhodesiense; experiment: Antitrypanosomal activity against Trypanosoma brucei rhodesiense STIB900 infected in NMRI mouse assessed as effect on survival days at 20 mg/kg, ip administered 2 days after post infection for 4 consecutive days measured up to 60 days; format: functional; conditions: route intraperitoneal
SMILES,Survival [1],IC50 (L6),selectivity ratio [2],IC50 (Plasmodium falciparum),ΔTm (Nucleic Acid),IC50 [3],selectivity ratio [4],Activity [5],Survival [6]
Cl.N=C(N)c1ccc(-c2ccc(-c3ccc(C(=N)N)o3)o2)cn1,41.75 days,38.5 µM,6420,1 nM,5.5 °C,6 nM,38500,inactive,
Cl.N=C(N)c1ccc(-c2ccc(-c3ccc(C(=N)N)s3)s2)cn1,49 days,4 µM,1000,2.3 nM,16.6 °C,4 nM,1740,,
Cl.N=C(N)c1ccc(-c2ccc(-c3ccc(C(=N)N)o3)s2)cc1,>46.5 days,29.3 µM,14900,0.9 nM,13.1 °C,2 nM,32600,,
Cl.N=C(N)c1ccc(-c2ccc(-c3ccc(C(=N)N)s3)s2)cc1,25.25 days,6 µM,3000,10.4 nM,18.1 °C,2 nM,576,inactive,
Cl.N=C(N)c1ccc(C#Cc2ccc(-c3ccc(C(=N)N)o3)o2)cc1,15.25 days,63 µM,1500,14.1 nM,4 °C,42 nM,4470,inactive,
Cl.N=C(N)c1ccc(-c2ccc(-c3ccc(C(=N)N)o3)o2)cc1,,37.8 µM,3150,41.5 nM,8.5 °C,12 nM,910,,>45.5 days
N=C(N)c1ccc(-c2ccc(-c3ccc(C(=N)N)cc3)o2)cc1 [FURAMIDINE],>46 days,,,,,,,Active,
N=C(N)c1ccc(OCCCCCOc2ccc(C(=N)N)cc2)cc1 [PENTAMIDINE],>45 days,6 µM,,6.4 nM,,,,,
Cl.N=C(N)c1ccc(-c2ccc(-c3ccc(C(=N)N)s3)o2)cc1,16.75 days,10.9 µM,1820,17.4 nM,14.1 °C,6 nM,626,inactive,
